MIC and EC50 data for 12 molecules are collected here from ChEMBL document CHEMBL5108036, “A concise SAR-analysis of antimicrobial cationic amphipathic barbiturates for an improved activity-toxicity profile” (Eur J Med Chem, 2022).

Data set [1] has as its system Staphylococcus aureus. The experiment in a line: Antibacterial activity against Staphylococcus aureus ATCC 9144 incubated for 48 hrs and measured by broth microdilution assay. In kind it is functional. Put shortly:
(§1)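 MICs in µg/mL were measured against the reference strains S. aureus ATCC 9144, B. subtilis 168, E. coli ATCC 25922 and P. aeruginosa ATCC 27853. Compounds were tested as di-TFA salts.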
For orientation: Broth dilution looks for growth in wells or tubes with falling amounts of substance.

For data set [2], the system named is Bacillus subtilis. The experiment in a line: Antibacterial activity against Bacillus subtilis 168 incubated for 48 hrs and measured by broth microdilution assay. In kind it is functional. Put shortly:
as §1

Data set [3] deals with Escherichia coli. The experiment in a line: Antibacterial activity against Escherichia coli ATCC 25922 incubated for 48 hrs and measured by broth microdilution assay. In kind it is functional. Put shortly:
as §1

The test system of data set [4] is Pseudomonas aeruginosa. Description: Antibacterial activity against Pseudomonas aeruginosa ATCC 27853 incubated for 48 hrs and measured by broth microdilution assay. In kind it is functional. Put shortly:
as §1

A short description of data set [5]: Hemolytic activity in human RBC measured after 1 hr by microplate reader method. In kind it is toxicity, cell-based, Erythrocyte. The following applies: human, human red blood cells (erythrocytes). Put shortly: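 Human red blood cell lysis was used as the cytotoxicity read-out, expressed as EC50 in µg/mL. The highest concentration tested was 500 µM. Compounds were tested as di-TFA salts.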

A word on the MIC: it is the lowest concentration that inhibits growth of the organism. A high value points to weaker potency. One may read the EC50 as the concentration that produces a half-maximal response. Take `N=C(N)NCCCCCCN1C(=O)N(CCCCCCNC(=N)N)C(=O)C(Cc2cc(Br)cc(Br)c2)(Cc2cc(Br)cc(Br)c2)C1=O.O=C(O)C(F)(F)F.O=C(O)C(F)(F)F`: the MIC turned out to be 4 µg/mL in data set [1], 4 µg/mL in data set [2], 4 µg/mL in data set [3] and 32 µg/mL in data set [4]. Also, the EC50 at 1 h in data set [5] was determined as 57 µg/mL.
As to `N=C(N)NCCCCN1C(=O)N(CCCCNC(=N)N)C(=O)C(Cc2ccc3ccccc3n2)(Cc2ccc3ccccc3n2)C1=O.O=C(O)C(F)(F)F.O=C(O)C(F)(F)F`, the MIC in data set [1] is 8 µg/mL; in data set [2], 16 µg/mL; in data set [3], 128 µg/mL; in data set [4], above 256 µg/mL. The same molecule registered an EC50 at 1 h in data set [5] above 432 µg/mL.
For `N=C(N)NCCCCN1C(=O)N(CCCCNC(=N)N)C(=O)C(Cc2cc(Br)c(Br)cc2Br)(Cc2cc(Br)c(Br)cc2Br)C1=O.O=C(O)C(F)(F)F.O=C(O)C(F)(F)F`, in that order: 4 µg/mL, 4 µg/mL, 4 µg/mL, 8 µg/mL and 32 µg/mL.
The corresponding values for `CC(C)(C)c1ccc(CC2(Cc3cc(Br)cc(Br)c3)C(=O)N(CCCN)C(=O)N(CCCN)C2=O)cc1.O=C(O)C(F)(F)F.O=C(O)C(F)(F)F` are 4 µg/mL, 2 µg/mL, 8 µg/mL, 8 µg/mL and 47 µg/mL.
The corresponding values for `CCCCCCC1(Cc2cc(Br)cc(Br)c2)C(=O)N(CCCCNC(=N)N)C(=O)N(CCCCNC(=N)N)C1=O.O=C(O)C(F)(F)F.O=C(O)C(F)(F)F` (configuration not stated) are 2 µg/mL, 4 µg/mL, 4 µg/mL, 8 µg/mL and 58 µg/mL.
With `NCCCN1C(=O)N(CCCN)C(=O)C(Cc2ccc(C(F)(F)F)cc2)(Cc2ccc(C(F)(F)F)cc2)C1=O.O=C(O)C(F)(F)F.O=C(O)C(F)(F)F`, the MIC in data set [1] came out at 64 µg/mL; in data set [2], 16 µg/mL; in data set [3], 64 µg/mL; in data set [4], 128 µg/mL. In addition, the concentration for a half-maximal effect (EC50) at 1 h in data set [5] was above 393 µg/mL.
As to `CC(C)(C)c1ccc(CC2(Cc3cc(Br)cc(Br)c3)C(=O)N(CCCCNC(=N)N)C(=O)N(CCCCNC(=N)N)C2=O)cc1.O=C(O)C(F)(F)F.O=C(O)C(F)(F)F` (configuration not stated), the minimum inhibitory concentration (MIC) was 2 µg/mL in data set [1], 2 µg/mL in data set [2], 2 µg/mL in data set [3] and 4 µg/mL in data set [4]. Further, the EC50 at 1 h in data set [5] amounted to 39 µg/mL.
As for `NCCN1C(=O)N(CCN)C(=O)C(Cc2cc(Br)cc(Br)c2)(Cc2cc(Br)cc(Br)c2)C1=O.O=C(O)C(F)(F)F.O=C(O)C(F)(F)F`, the MIC amounted to 4 µg/mL in data set [1], 4 µg/mL in data set [2], 4 µg/mL in data set [3] and 8 µg/mL in data set [4]. Besides, in data set [5], the EC50 at 1 h worked out at 39 µg/mL.
Turning to `NCCCCN1C(=O)N(CCCCN)C(=O)C(Cc2ccc(C(F)(F)F)cc2)(Cc2cc(Br)cc(Br)c2)C1=O.O=C(O)C(F)(F)F.O=C(O)C(F)(F)F`, the minimal inhibitory concentration (MIC) in data set [1] turned out to be 16 µg/mL; in data set [2], 8 µg/mL; in data set [3], 32 µg/mL; in data set [4], 64 µg/mL. Also, the 50% effective concentration (EC50) at 1 h in data set [5] is 342 µg/mL.
For `N=C(N)NCCCCN1C(=O)N(CCCCNC(=N)N)C(=O)C(Cc2ccc3cc(Br)ccc3n2)(Cc2ccc3cc(Br)ccc3n2)C1=O.O=C(O)C(F)(F)F.O=C(O)C(F)(F)F`, in that order: 2 µg/mL, 4 µg/mL, 16 µg/mL, 128 µg/mL and 461 µg/mL.
For `N=C(N)N[C@H]1C[C@H](N2C(=O)N([C@H]3C[C@H](NC(=N)N)C3)C(=O)C(Cc3cc(Br)cc(Br)c3)(Cc3cc(Br)cc(Br)c3)C2=O)C1.O=C(O)C(F)(F)F.O=C(O)C(F)(F)F`, in that order: 2 µg/mL, 4 µg/mL, 4 µg/mL, 8 µg/mL and 62 µg/mL.
On to `O=C(O)c1cn(C2CC2)c2cc(N3CCNCC3)c(F)cc2c1=O` [CIPROFLOXACIN], for which the MIC in data set [2] and in data set [3] was below 0.03 µg/mL each time.
